Experimental data pooled from the literature.
Each line is one published result; the experiments were not run side by side.
Target: Interleukin-1 receptor-associated kinase 4 (IRAK4, Homo sapiens, UniProt Q9NWZ3)
Residues used in one study (Q9NWZ3 1-460): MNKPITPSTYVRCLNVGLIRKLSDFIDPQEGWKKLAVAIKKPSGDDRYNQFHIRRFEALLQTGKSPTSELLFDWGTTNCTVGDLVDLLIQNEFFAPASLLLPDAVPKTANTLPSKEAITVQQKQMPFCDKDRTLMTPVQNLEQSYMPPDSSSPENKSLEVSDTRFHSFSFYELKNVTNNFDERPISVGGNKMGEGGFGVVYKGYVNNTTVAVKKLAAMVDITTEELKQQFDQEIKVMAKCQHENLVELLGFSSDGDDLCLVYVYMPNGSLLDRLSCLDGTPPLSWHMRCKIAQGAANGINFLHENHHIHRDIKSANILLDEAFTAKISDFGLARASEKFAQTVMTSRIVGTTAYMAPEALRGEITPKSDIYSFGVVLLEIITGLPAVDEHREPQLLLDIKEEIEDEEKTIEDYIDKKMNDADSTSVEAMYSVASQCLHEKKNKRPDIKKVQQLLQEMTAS

CN(C)c1nccc(-c2cnn3ncccc23)n1  remaining binding (binding; 1 µM): 73%
Nc1ncc2c(n1)-c1c([nH]c3ccc(C#CC4CC4)cc13)CCCC2  remaining binding (binding, competition with immobilised ligand; 1 µM): 86%
O=C(NCc1ncc(C(F)(F)F)cc1Cl)c1ccc2c(c1)C1(CCS(=O)(=O)CC1)[C@H](C1CC1)N2S(=O)(=O)c1ccc(F)cc1  remaining binding (cell-free assay, competition with immobilised ligand; 1 µM): 100%
Cc1cnc(Nc2ccc(C(=O)N3CCC(N4CCCC4)CC3)cc2)nc1-c1cc2ccccc2s1  remaining binding (binding, competition with immobilised ligand; 1 µM): 45%
COc1ccnn2ncc(-c3ccnc(N(C)C)n3)c12  remaining binding (binding; 1 µM): 80%
CNC(=O)[C@@H]1CC[C@@H](n2c(-c3ccc4cnccc4c3)nc3ccc(C(=O)NCc4cccc(C(N)=O)c4)cc32)C1  remaining binding (binding, competition with immobilised ligand; 1 µM): 100%
C[C@@H]1CCN(c2nccc(-c3cnn4ncccc34)n2)C1  remaining binding (binding; 1 µM): 100%
C[C@H](c1ccnc(Nc2nc3ccc(-c4cc(N(C)C)ncn4)cc3[nH]2)c1)N1CCN(C(=O)CC(F)(F)F)CC1  remaining binding (cell-free assay, competition with immobilised ligand; 0.1 µM): 100%
CN(c1nccc(-c2cnn3ncccc23)n1)C1CC1  remaining binding (binding; 1 µM): 100%
CN([C@@H]1CCc2c(CC(=O)O)c3cc(S(C)(=O)=O)ccc3n2C1)S(=O)(=O)c1ccc(F)cc1  remaining binding (cell-free assay, competition with immobilised ligand; 1 µM): 95%
O=C(c1ccc(Nc2ncc(Cl)c(-c3cc4ccccc4s3)n2)cc1)N1CCC(N2CCCC2)CC1  remaining binding (binding, competition with immobilised ligand; 1 µM): 57%
CC1CCCN1c1nccc(-c2cnn3ncccc23)n1 (centres unmarked)  remaining binding (binding; 1 µM): 84%
COc1cnc(Nc2cccc(S(N)(=O)=O)c2)nc1N1CCN(c2ccccc2)CC1  remaining binding (binding, competition with immobilised ligand; 1 µM): 65%
O=C(NCC1CCOCC1)c1n[nH]cc1NC(=O)c1c(F)cccc1F  remaining binding (binding, competition with immobilised ligand; 1 µM): 100%
CCOC(=O)c1cc2cc(-c3cc(C(=O)NCc4ccc(C(=O)O)cc4)nn3C)ccc2[nH]1  remaining binding (cell-free assay, competition with immobilised ligand; 0.1 µM): 91%
c1cnn2ncc(-c3ccnc(N4CCC45COC5)n3)c2c1  remaining binding (binding; 1 µM): 79%
CCS(=O)(=O)c1cc2cc(C[C@](O)(CC(C)(C)c3ccc(F)cc3C(N)=O)C(F)(F)F)[nH]c2cn1  remaining binding (cell-free assay, competition with immobilised ligand; 1 µM): 100%
O=C(NCCCN1CCOCC1)c1ccc(Nc2nccc(-c3cc4ccccc4s3)n2)cc1  remaining binding (binding, competition with immobilised ligand; 1 µM): 75%
Cn1cc(Cl)c2c(Oc3c(F)cc(Nc4cc(Cl)nc(N)n4)cc3F)ccnc21  remaining binding (cell-free assay, competition with immobilised ligand; 0.1 µM): 90%
COc1ncc2cc3ccccc3nc2c1C#N  remaining binding (cell-free assay, competition with immobilised ligand; 5 µM): 97%
